In ChEMBL document CHEMBL1122796, “Synthesis and antihypertensive activity of 6,7-disubstituted trans-4-amino-3,4-dihydro-2,2-dimethyl-2H-1-benzopyran-3-ols” (1984):

What was measured:
Format in all cases: functional
[1] = test system: Rattus norvegicus; assay: Compound was evaluated for oral antihypertensive activity in spontaneously hypertensive rats at 0.3 mg/kg peroral administration
Summary of the method: (§1)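 Conscious spontaneously hypertensive rats (Okamoto-derived, 14-24 weeks old, systolic BP ≥180 mmHg), usually six per compound. Dosed orally by needle into the esophagus as a solution or suspension in 1% w/v methylcellulose; doses as free base. Systolic BP measured by tail cuff, restrained at 33.5 ± 0.5 °C, each reading a mean of ≥6 recordings, predose and at 1-6 h.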

[2] = test system: Rattus norvegicus; assay: Compound was evaluated for oral antihypertensive activity in spontaneously hypertensive rats at 0.03 mg/kg peroral administration; summary of the method: as §1
[3] = test system: Rattus norvegicus; assay: Compound was evaluated for oral antihypertensive activity in spontaneously hypertensive rats at 0.1 mg/kg peroral administration; summary of the method: as §1
[4] = test system: Rattus norvegicus; assay: Compound was evaluated for oral antihypertensive activity in spontaneously hypertensive rats at 1 mg/kg peroral administration; summary of the method: as §1
[5] = test system: Rattus norvegicus; assay: Compound was evaluated for oral antihypertensive activity in spontaneously hypertensive rats at 10 mg/kg peroral administration; summary of the method: as §1
[6] = test system: Rattus norvegicus; assay: Compound was evaluated for antihypertensive activity in deoxy-corticosterone acetate (DOCA) treated hypertensive rats at 1 mg/kg peroral administration; settings: route oral
[7] = test system: Rattus norvegicus; assay: Compound was evaluated for antihypertensive activity in deoxy-corticosterone acetate (DOCA) treated hypertensive rats at 3 mg/kg peroral administration; settings: route oral
[8] = test system: Rattus norvegicus; assay: Compound was evaluated for antihypertensive activity in deoxy-corticosterone acetate (DOCA) treated hypertensive rats at 0.3 mg/kg peroral administration; settings: route oral
[9] = test system: Rattus norvegicus; assay: Compound was evaluated for oral antihypertensive activity in spontaneously hypertensive rats at 3 mg/kg peroral administration; summary of the method: as §1
[10] = test system: Rattus norvegicus; assay: Compound was evaluated for antihypertensive activity in deoxy-corticosterone acetate (DOCA) treated hypertensive rats at 100 mg/kg peroral administration; settings: route oral
[11] = test system: Rattus norvegicus; assay: Compound was evaluated for oral antihypertensive activity in spontaneously hypertensive rats at 100 mg/kg peroral administration; summary of the method: as §1
[12] = test system: Rattus norvegicus; assay: Compound was evaluated for antihypertensive activity in deoxy-corticosterone acetate (DOCA) treated hypertensive rats at 10 mg/kg peroral administration; settings: route oral
[13] = test system: Rattus norvegicus; assay: Compound was evaluated for oral antihypertensive activity in spontaneously hypertensive rats at 0.01 mg/kg peroral administration; summary of the method: as §1

SMILES | Max fall in blood pressure [1] [mmHg] | Max fall in blood pressure [3] [mmHg] | Max fall in blood pressure [4] [mmHg] | Max fall in blood pressure [5] [mmHg] | Max fall in blood pressure [6] [mmHg] | further results
CC1(C)Oc2cc(N)c(C#N)cc2[C@@H](N2CCCC2)[C@@H]1O | 115 | 54 | – | – | – | Max fall in blood pressure [2]: 40 mmHg
CC(=O)Nc1cc2c(cc1C(N)=O)[C@@H](N1CCCCC1)[C@H](O)C(C)(C)O2 | 34 | – | 50 | – | – | –
CC1(C)Oc2ccc(N)cc2C(N2CCCC2)[C@@H]1O.CS(=O)(=O)O (some centres not stated) | – | – | – | -10 | 6 | –
COC(=O)C1=C(C)NC(C)=C(C(=O)OC)C1c1ccccc1[N+](=O)[O-] [NIFEDIPINE] | 13 | – | 30 | – | 33 | Max fall in blood pressure [7]: 51 mmHg; Max fall in blood pressure [8]: 20 mmHg; Max fall in blood pressure [9]: 62 mmHg
CC1(C)Oc2cc([N+](=O)[O-])c(N)cc2[C@@H](N2CCCC2)[C@@H]1O | 83 | 22 | 71 | – | – | –
CC1(C)Oc2ccc([N+](=O)[O-])cc2C(N2CCCC2)[C@@H]1O.Cl (some centres not stated) | 32 | – | 52 | – | 52 | –
CC1(C)Oc2cc([N+](=O)[O-])c(N)cc2[C@@H](N2CCCCC2)[C@@H]1O | 42 | – | 67 | – | – | –
CC(=O)Nc1cc2c(cc1[N+](=O)[O-])OC(C)(C)[C@@H](O)[C@@H]2N1CCCCC1 | – | – | – | 89 | – | Max fall in blood pressure [9]: 44 mmHg
CC(=O)Nc1cc2c(cc1[N+](=O)[O-])OC(C)(C)[C@@H](O)[C@@H]2N1CCCC1 | – | – | – | 99 | – | Max fall in blood pressure [9]: 25 mmHg
CC1(C)Oc2cc([N+](=O)[O-])ccc2C(N2CCCC2)[C@@H]1O.Cl (some centres not stated) | 17 | – | 83 | – | 44 | Max fall in blood pressure [7]: 90 mmHg
CC(=O)Nc1cc2c(cc1[N+](=O)[O-])[C@@H](N1CCCCC1)[C@H](O)C(C)(C)O2 | 108 | 78 | – | – | – | –
CC1(C)Oc2ccc(C#N)cc2C(N2CCCC2)[C@@H]1O.CS(=O)(=O)O (some centres not stated) | 41 | – | 61 | – | 43 | Max fall in blood pressure [8]: 15 mmHg
CC(=O)Nc1ccc2c(c1)C(N1CCCCC1)[C@H](O)C(C)(C)O2.Cl (some centres not stated) | – | – | – | 19 | – | Max fall in blood pressure [10]: 4 mmHg; Max fall in blood pressure [11]: 42 mmHg; Max fall in blood pressure [12]: 6 mmHg
CC1(C)Oc2cc(N)c([N+](=O)[O-])cc2[C@@H](N2CCCC2)[C@@H]1O | – | 122 | – | – | – | Max fall in blood pressure [2]: 47 mmHg
CC1(C)Oc2ccc(C(N)=O)cc2C(N2CCCCC2)[C@@H]1O.Cl (some centres not stated) | – | – | 24 | 109 | 9 | Max fall in blood pressure [9]: 76 mmHg
CC(=O)Nc1cc2c(cc1C#N)[C@@H](N1CCCC1)[C@H](O)C(C)(C)O2 | 149 | 36 | – | – | – | –
CC1(C)Oc2cc(N)c([N+](=O)[O-])cc2[C@@H](N2CCCCC2)[C@@H]1O | 111 | 110 | – | – | – | Max fall in blood pressure [2]: 71 mmHg; Max fall in blood pressure [13]: 14 mmHg
Cl.NNc1nncc2ccccc12 [HYDRALAZINE HYDROCHLORIDE] | – | – | 42 | 89 | 32 | Max fall in blood pressure [7]: 65 mmHg; Max fall in blood pressure [12]: 113 mmHg; Max fall in blood pressure [9]: 51 mmHg
